According to ChEMBL document CHEMBL1138791, “Acyl sulfonamide anti-proliferatives: benzene substituent structure-activity relationships for a novel class of antitumor agents” (J Med Chem, 2004):

How the values were obtained:
[1] = Diameter of zone of inhibition for cell colony formation of normal fibroblast at the dose of 210 ug; Range is 0-6.5; type: functional, Homo sapiens
How it was run: (§1)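 Soft agar disk diffusion: leukemia (L1210), solid tumor (HCT116, or colon H15) and normal fibroblast cells seeded in soft agar in separate 60 mm dishes. Compound applied to a filter paper disk (dose in μg/disk) set on the agar. Colony-formation inhibition zones read after 6–7 days at 37 °C. 200 zone units = 6.5 mm; 950 = total inhibition; a range marks partial colony shrinkage. n > 2 unless noted.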

HCT-116 [2] = test: Diameter of zone of inhibition for cell colony formation of solid tumor HCT116 at the dose of 210 ug; type: functional, Homo sapiens
How it was run: (§2)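 HCT116, L1210 leukaemia and normal fibroblast cells were seeded in soft agar in separate 60 mm dishes. The compound was applied to a filter-paper disk laid on the agar. Colony-formation inhibition zones were read after 6–7 days at 37 °C and expressed in zone units (200 units = 6.5 mm; 950 = total inhibition; 0 = none). n > 2 unless otherwise indicated.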

L1210 [3] = test: Diameter of zone of inhibition for cell colony formation of leukemia L1210 at the dose of 210 ug; type: functional, Mus musculus; how it was run: as §1
[4] = Diameter of zone of inhibition for cell colony formation of normal fibroblast at the dose of 190 ug; Range is 0-12.35; type: functional, Homo sapiens; how it was run: as §1
HCT-116 [5] = test: Diameter of zone of inhibition for cell colony formation of solid tumor HCT116 at the dose of 190 ug; type: functional, Homo sapiens; how it was run: as §1
HT-29 = test: Growth inhibitory activity against human colon HT-29 cell line; type: functional
How it was run: (§3)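 Cell-line screen run at NCI by published procedures. […] The mean graph midpoint is taken across all human cancer cell lines successfully tested.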

NCI-H522 = test: Growth inhibitory activity against human lung NCI-H522 cell line; type: functional; how it was run: as §3
L1210 [6] = test: Diameter of zone of inhibition for cell colony formation of leukemia L1210 at the dose of 190 ug; Range is 0-5.525; type: functional, Mus musculus; how it was run: as §1
[7] = Diameter of zone of inhibition for cell colony formation of normal fibroblast at the dose of 190 ug; Range is 0-13.65; type: functional, Homo sapiens; how it was run: as §1
[8] = test system: Panel (Carcinoma cell lines); test: Mean graph mid point value for cytotoxic activity against human cancer cell lines was determined; type: functional; how it was run: as §3
SW-620 = test: Growth inhibitory activity against human colon SW620 cell line; type: functional; how it was run: as §3
MCF7 = test: Growth inhibitory activity against human breast MCF-7 cell line; type: functional; how it was run: as §3
HCT-116 [9] = test: Growth inhibitory activity against human colon HCT116 cell line; type: functional; how it was run: as §3
RXF 393 = test: Growth inhibitory activity against human renal RXF-393 cell line; type: functional; how it was run: as §3
HL-60 = test: Growth inhibitory activity against human leukemia HL-60 (TB) cell line; type: functional; design: unit not given here
[10] = Diameter of zone of inhibition for cell colony formation of normal fibroblast at the dose of 210 ug; Range is 0-13.975; type: functional, Homo sapiens; how it was run: as §1
L1210 [11] = test: Diameter of zone of inhibition for cell colony formation of leukemia L1210 at the dose of 210 ug; Range is 3.75-5.525; type: functional, Mus musculus; how it was run: as §1
[12] = Diameter of zone of inhibition for cell colony formation of normal fibroblast at the dose of 210 ug; type: functional, Homo sapiens; how it was run: as §1
L1210 [13] = test: Diameter of zone of inhibition for cell colony formation of leukemia L1210 at the dose of 210 ug; Range is 0-8.125; type: functional, Mus musculus; how it was run: as §1
HCT-116 [14] = test: Diameter of zone of inhibition for cell colony formation of solid tumor HCT116 at the dose of 190 ug; Range is 22.75-24.375; type: functional, Homo sapiens; how it was run: as §2
L1210 [15] = test: Diameter of zone of inhibition for cell colony formation of leukemia L1210 at the dose of 190 ug; type: functional, Mus musculus; how it was run: as §1
[16] = Diameter of zone of inhibition for cell colony formation of normal fibroblast at the dose of 190 ug; Range is 0-10.25; type: functional, Homo sapiens; how it was run: as §1
[17] = Diameter of zone of inhibition for cell colony formation of normal fibroblast at the dose of 190 ug; type: functional, Homo sapiens; how it was run: as §1
[18] = Diameter of zone of inhibition for cell colony formation of normal fibroblast at the dose of 190 ug; Range is 0-12.025; type: functional, Homo sapiens; how it was run: as §1
[19] = Diameter of zone of inhibition for cell colony formation of normal fibroblast at the dose of 200 ug; type: functional, Homo sapiens; how it was run: as §1
HCT-116 [20] = test: Diameter of zone of inhibition for cell colony formation of solid tumor HCT116 at the dose of 200 ug; type: functional, Homo sapiens; how it was run: as §2
L1210 [21] = test: Diameter of zone of inhibition for cell colony formation of leukemia L1210 at the dose of 200 ug; type: functional, Mus musculus; how it was run: as §1
L1210 [22] = test: Diameter of zone of inhibition for cell colony formation of leukemia L1210 at the dose of 210 ug; Range is 6.5-8.125; type: functional, Mus musculus; how it was run: as §1
[23] = Diameter of zone of inhibition for cell colony formation of normal fibroblast at the dose of 210 ug; Range is 0-9.425; type: functional, Homo sapiens; how it was run: as §1
[24] = Diameter of zone of inhibition for cell colony formation of normal fibroblast at the dose of 190 ug; Range is 0-2.275; type: functional, Homo sapiens; how it was run: as §1
[25] = Diameter of zone of inhibition for cell colony formation of normal fibroblast at the dose of 190 ug; Range is 0-8.775; type: functional, Homo sapiens; how it was run: as §1
L1210 [26] = test: Diameter of zone of inhibition for cell colony formation of leukemia L1210 at the dose of 190 ug; Range is 0-6.825; type: functional, Mus musculus; how it was run: as §1
Mus musculus = test: Tumor growth delay of human HCT116 colorectal carcinoma in mice after intravenous administration at dose of 100 mg/kg; type: functional

Q: For `COc1ccc(S(=O)(=O)NC(=O)c2ccc(Cl)cc2Cl)cc1OC`, which Inhibition [1] is on record?
A: 6.5 mm

Q: And the Inhibition (HCT-116 [2])?
A: 16.25 mm

Q: And the Inhibition (L1210 [3])?
A: 0 mm

Q: Which Inhibition [4] does the source give for `Cc1ccc(S(=O)(=O)NC(=O)c2ccc(Cl)cc2Cl)cc1Cl` here?
A: 12.35 mm

Q: What about the Inhibition (HCT-116 [5]) of the same compound?
A: 18.52 mm

Q: Which results are given for `COc1ccc(S(=O)(=O)NC(=O)c2ccc(Cl)cc2Cl)cc1`?
A: GI50 (HT-29): 41.5 µM; GI50 (NCI-H522): 39.6 µM; Inhibition (L1210 [6]): 5.52 mm; Inhibition [7]: 13.65 mm; MGM [8]: 28.8; GI50 (SW-620): 9.5 µM; Inhibition (HCT-116 [5]): 21.12 mm; GI50 (MCF7): 23.9 µM; GI50 (HCT-116 [9]): 3.5 µM; GI50 (RXF 393): 6.4 µM; GI50 (HL-60): 38.9

Q: Which results are given for `O=C(NS(=O)(=O)c1ccc(Br)cc1)c1ccc(Cl)cc1Cl`?
A: Inhibition [10]: 13.97 mm; Inhibition (L1210 [11]): 5.52 mm; Inhibition (HCT-116 [2]): 20.15 mm

Q: Which results are given for `Nc1cc(Cl)ccc1C(=O)NS(=O)(=O)c1ccc(Cl)cc1`?
A: Inhibition [12]: 8.77 mm; Inhibition (L1210 [13]): 8.12 mm; Inhibition (HCT-116 [2]): 19.82 mm

Q: What does the source list for `Cc1cc(Br)ccc1C(=O)NS(=O)(=O)c1ccc(Cl)cc1`?
A: Inhibition (HCT-116 [14]): 24.37 mm; Inhibition (L1210 [15]): 0 mm; Inhibition [16]: 10.25 mm

Q: For `CN(C)c1ccc(C(=O)NS(=O)(=O)c2ccc(Cl)cc2)cc1`, which Inhibition (HCT-116 [5]) is on record?
A: 11.7 mm

Q: What about the Inhibition [17] of the same compound?
A: 0 mm

Q: What about the Inhibition (L1210 [15]) of the same compound?
A: 5.85 mm

Q: With `Cc1cc(Cl)ccc1C(=O)NS(=O)(=O)c1ccc(Cl)cc1` as the compound, how does the GI50 (HT-29) read?
A: 100 µM

Q: What about the GI50 (NCI-H522) of the same compound?
A: 100 µM

Q: And the MGM [8]?
A: 41.7

Q: And the GI50 (SW-620)?
A: 37.9 µM

Q: What about the GI50 (MCF7) of the same compound?
A: 17.7 µM

Q: And the GI50 (HCT-116 [9])?
A: 9.7 µM

Q: And the GI50 (RXF 393)?
A: 8.6 µM

Q: What about the GI50 (HL-60) of the same compound?
A: 49.5

Q: Which results are given for `O=C(NS(=O)(=O)c1cccc(-c2ccccc2)c1)c1ccc(Cl)cc1Cl`?
A: Inhibition (HCT-116 [5]): 19.5 mm; Inhibition [18]: 12.02 mm; Inhibition (L1210 [15]): 0 mm

Q: Which results are given for `O=C(NS(=O)(=O)c1cc([N+](=O)[O-])ccc1Cl)c1ccc(Cl)cc1Cl`?
A: Inhibition [19]: 0 mm; Inhibition (HCT-116 [20]): 0 mm; Inhibition (L1210 [21]): 0 mm

Q: With `O=C(NS(=O)(=O)c1ccc(-c2ccccc2)cc1)c1ccc(Cl)cc1Cl` as the compound, how does the Inhibition (L1210 [22]) read?
A: 8.12 mm

Q: And the Inhibition [23]?
A: 9.42 mm

Q: And the Inhibition (HCT-116 [2])?
A: 16.25 mm

Q: For `O=C(NS(=O)(=O)c1ccc(Cl)cc1)c1ccc(Cl)cc1`, which Inhibition (HCT-116 [5]) is on record?
A: 10.72 mm

Q: What about the Inhibition [24] of the same compound?
A: 2.27 mm

Q: And the Inhibition (L1210 [15])?
A: 5.85 mm

Q: What does the source list for `O=C(NS(=O)(=O)c1ccc(Br)c(Br)c1)c1ccc(Cl)cc1Cl`?
A: Inhibition [25]: 8.77 mm; Inhibition (HCT-116 [5]): 13.84 mm; Inhibition (L1210 [26]): 6.82 mm

Q: For `O=C(NS(=O)(=O)c1ccc(Cl)cc1)c1ccc([N+](=O)[O-])cc1`, which Inhibition (HCT-116 [5]) is on record?
A: 8.77 mm

Q: And the Inhibition [17]?
A: 0 mm

Q: And the Inhibition (L1210 [15])?
A: 6.5 mm

Q: Which Growth delay (Mus musculus) does the source give for `CCc1c2c(nc3ccc(OC(=O)N4CCC(N5CCCCC5)CC4)cc13)-c1cc3c(c(=O)n1C2)COC(=O)[C@]3(O)CC.Cl` here?
A: 15 days
